Test results published in ChEMBL document CHEMBL3351994, “Synthesis and biological evaluation of novel millepachine derivatives as a new class of tubulin polymerization inhibitors” (J Med Chem, 2014).

What was measured:
HepG2 [1] = test: Induction of cell cycle arrest in human HepG2 cells assessed as accumulation at S phase phase at 200 nM after 24 hrs by propidium iodide staining based flow cytometry (reference value: 30.6%); format: functional
Rattus norvegicus [2] = test: Systemic clearance in rat at 9 mg/kg, po; format: ADME, organism-based; design: dose 9 mg/kg, route oral; conditions: in vivo
[3] = Cmax in rat at 2.25 mg/kg, iv; format: ADME, organism-based; design: dose 2.25 mg/kg, route intravenous; conditions: in vivo
How it was run: (§1)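 Rat pharmacokinetics; oral and intravenous dosing, with group sizes of 5, 5 and 4 rats. Parameters derived: systemic clearance, volume of distribution, area under the plasma concentration–time curve, maximum plasma concentration and percent oral bioavailability.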

A2780 = test: Resistance index, ratio of IC50 for taxol resistant human […] cells to IC50 for parental human […] cells; format: functional
HepG2 [4] = test: Induction of apoptosis in human HepG2 cells assessed as early apoptotic cells at 100 nM after 24 hrs by annexin-V-FITC and propidium iodide staining based flow cytometry (reference value: 3.63%); format: functional
How it was run: (§2)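 HepG2 cells treated with 50, 100 or 200 nM compound or DMSO vehicle for 24 or 48 h at 37 °C. Labeled with annexin-V-FITC and PI and analyzed by flow cytometry. Cells classified as early apoptotic (annexin-V+/PI−), late apoptotic (annexin-V+/PI+) or necrotic (annexin-V−/PI+).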

HepG2 [5] = test: Induction of apoptosis in human HepG2 cells assessed as viable cells at 200 nM after 24 hrs by annexin-V-FITC and propidium iodide staining based flow cytometry (reference value: 93.2%); format: functional; conditions: HepG2, 24 h, read-out: Activity
HepG2 [6] = test: Induction of cell cycle arrest in human HepG2 cells assessed as accumulation at G0/G1 phase at 50 nM after 24 hrs by propidium iodide staining based flow cytometry (reference value: 58.2%); format: functional
Rattus norvegicus [7] = test: AUC in rat at 2.25 mg/kg, iv; format: ADME, organism-based, Plasma; design: dose 2.25 mg/kg, route intravenous; conditions: in vivo; how it was run: as §1
[8] = Antiproliferative activity against human A2780S cells assessed as inhibition of cell proliferation after 48 hrs by MTT assay; format: functional, cell-based; conditions: A2780, 48 h
How it was run: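 Cells grown in DMEM with 10% FBS, penicillin/streptomycin at 37 °C, 5% CO2. 1000 cells/well seeded, incubated overnight, then exposed to various doses for 48 h. MTT added for 4 h, formazan dissolved in DMSO, absorbance read at 590 nm. IC50 = concentration inhibiting proliferation by 50%, mean ± SEM of dose–response curves from at least three independent experiments.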

HepG2 [9] = test: Induction of apoptosis in human HepG2 cells assessed as early apoptotic cells at 100 nM after 48 hrs by annexin-V-FITC and propidium iodide staining based flow cytometry (reference value: 3.63%); format: functional; how it was run: as §2
HepG2 [10] = test: Induction of apoptosis in human HepG2 cells assessed as viable cells at 100 nM after 24 hrs by annexin-V-FITC and propidium iodide staining based flow cytometry (reference value: 93.2%); format: functional; conditions: HepG2, 24 h, read-out: Activity
[11] = Oral bioavailability in rat at 9 mg/kg; format: ADME, organism-based; conditions: in vivo
HepG2 [12] = test: Induction of cell cycle arrest in human HepG2 cells assessed as accumulation at G2/M phase phase at 50 nM after 24 hrs by propidium iodide staining based flow cytometry (reference value: 11.2%); format: functional
HepG2 [13] = test: Induction of cell cycle arrest in human HepG2 cells assessed as accumulation at S phase phase at 50 nM after 24 hrs by propidium iodide staining based flow cytometry (reference value: 30.6%); format: functional
[14] = Antiproliferative activity against human ES2 cells assessed as inhibition of cell proliferation after 48 hrs by MTT assay; format: functional, cell-based; conditions: ES-2, 48 h
HepG2 [15] = test: Antiproliferative activity against human HepG2 cells assessed as inhibition of cell proliferation after 48 hrs by MTT assay; format: functional, cell-based; conditions: hepg2
How it was run: (§3)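 Cells grown at 37 °C in humidified 5% CO2. K562, C26 and HCT lines in RPMI-1640; other lines in DMEM; both media with 10% FBS, penicillin and streptomycin. 1000 cells/well seeded, incubated overnight, then compound at various doses for 48 h. MTT added for 4 h, formazan dissolved in DMSO, absorbance read at 590 nm. IC50 from dose–response curves, mean ± SEM of at least three independent experiments.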

[16] = Antiproliferative activity against adriamycin resistant human MCF7/ADR cells assessed as inhibition of cell proliferation after 48 hrs by MTT assay; format: functional, cell-based; conditions: NCI/ADR-RES; how it was run: as §3
HepG2 [17] = test: Induction of apoptosis in human HepG2 cells assessed as late apoptotic cells at 200 nM after 24 hrs by annexin-V-FITC and propidium iodide staining based flow cytometry (reference value: 1.03%); format: functional; how it was run: as §2
HepG2 [18] = test: Induction of apoptosis in human HepG2 cells assessed as early apoptotic cells at 50 nM after 48 hrs by annexin-V-FITC and propidium iodide staining based flow cytometry (reference value: 3.63%); format: functional; how it was run: as §2
A-375 = test: Antiproliferative activity against human A375 cells assessed as inhibition of cell proliferation after 48 hrs by MTT assay; format: functional, cell-based; conditions: A-375, 48 h; how it was run: as §3
HepG2 [19] = test: Induction of apoptosis in human HepG2 cells assessed as necrotic cells at 100 nM after 48 hrs by annexin-V-FITC and propidium iodide staining based flow cytometry (reference value: 2.16%); format: functional; how it was run: as §2
HepG2 [20] = test: Induction of apoptosis in human HepG2 cells assessed as late apoptotic cells at 200 nM after 48 hrs by annexin-V-FITC and propidium iodide staining based flow cytometry (reference value: 1.03%); format: functional; how it was run: as §2
HUVEC = test: Cytotoxicity in HUVECs after 48 hrs by MTT assay; format: cell-based; conditions: Homo sapiens
How it was run: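 HUVEC proliferation measured by MTT after 48 h exposure. IC50 derived from the dose–response.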

MCF7 = test: Antiproliferative activity against human MCF7 cells assessed as inhibition of cell proliferation after 48 hrs by MTT assay; format: functional, cell-based; conditions: MCF7, 48 h; how it was run: as §3
HepG2 [21] = test: Induction of apoptosis in human HepG2 cells assessed as viable cells at 50 nM after 24 hrs by annexin-V-FITC and propidium iodide staining based flow cytometry (reference value: 93.2%); format: functional; conditions: HepG2, 24 h, read-out: Activity
[22] = Antiproliferative activity against human HCT8 cells assessed as inhibition of cell proliferation after 48 hrs by MTT assay; format: functional, cell-based; conditions: HCT-8, 48 h; how it was run: as §3
HepG2 [23] = test: Induction of apoptosis in human HepG2 cells assessed as necrotic cells at 200 nM after 48 hrs by annexin-V-FITC and propidium iodide staining based flow cytometry (reference value: 2.16%); format: functional
K562 = test: Antiproliferative activity against human K562 cells assessed as inhibition of cell proliferation after 48 hrs by MTT assay; format: functional, cell-based; conditions: K562, 48 h; how it was run: as §3
AGS = test: Antiproliferative activity against human AGS cells assessed as inhibition of cell proliferation after 48 hrs by MTT assay; format: functional, cell-based; how it was run: as §3
HepG2 [24] = test: Induction of cell cycle arrest in human HepG2 cells assessed as accumulation at S phase phase at 100 nM after 24 hrs by propidium iodide staining based flow cytometry (reference value: 30.6%); format: functional
Rattus norvegicus [25] = test: Systemic clearance in rat at 2.25 mg/kg, iv; format: ADME, organism-based; design: dose 2.25 mg/kg, route intravenous; conditions: in vivo
HepG2 [26] = test: Induction of cell cycle arrest in human HepG2 cells assessed as accumulation at G0/G1 phase at 200 nM after 24 hrs by propidium iodide staining based flow cytometry (reference value: 58.2%); format: functional
Rattus norvegicus [27] = test: AUC in rat at 9 mg/kg, po; format: ADME, organism-based, Plasma; design: dose 9 mg/kg, route oral; conditions: in vivo; how it was run: as §1

COc1ccc(/C=C/C(=O)c2ccc(OC)c3c2OC(C)(C)C=C3)cc1N
Activity (HepG2 [1]): 19.1%
CL (Rattus norvegicus [2]): 98.3 mL/min/kg
Cmax [3]: 2940 ng/mL
Ratio IC50 (A2780): 4.2
Activity (HepG2 [4]): 9.65%
viability at 0.2 µM (HepG2 [5]): 63.1%
Activity (HepG2 [6]): 56.6%
AUC (Rattus norvegicus [7]): 1810 ng·h/mL
IC50 [8]: 20 nM
Activity (HepG2 [9]): 16.34%
viability at 0.1 µM (HepG2 [10]): 74.1%
bioavailability [11]: 28%
Activity (HepG2 [12]): 19.5%
Activity (HepG2 [13]): 23.9%
IC50 [14]: 8 nM
IC50 (HepG2 [15]): 8 nM
IC50 [16]: 17 nM
Activity (HepG2 [17]): 23.46%
Activity (HepG2 [18]): 13.45%
IC50 (A-375): 22 nM
Activity (HepG2 [19]): 5.45%
Activity (HepG2 [20]): 34.72%
IC50 (HUVEC): 450 nM
IC50 (MCF7): 27 nM
viability at 0.05 µM (HepG2 [21]): 88.8%
IC50 [22]: 16 nM
Activity (HepG2 [23]): 3.54%
IC50 (K562): 18 nM
IC50 (AGS): 10 nM
Activity (HepG2 [24]): 27.8%
CL (Rattus norvegicus [25]): 20 mL/min/kg
Activity (HepG2 [26]): 37.6%
AUC (Rattus norvegicus [27]): 2040 ng·h/mL
